In ChEMBL document CHEMBL4265954, “Discovery of potent liver-selective stearoyl-CoA desaturase-1 (SCD1) inhibitors, thiazole-4-acetic acid derivatives, for the treatment of diabetes, hepatic steatosis, and obesity” (Eur J Med Chem, 2018):

Legend:
Mus musculus [1] = test: Ex vivo inhibition of SCD1 in C57BL/6J mouse liver assessed as residual activity at 1 mg/kg, po treated for 6 hrs followed by incubation with [14C]stearoyl-CoA substrate for 10 mins by TLC assay relative to control; type: functional
Method in brief: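 Male 6-week-old C57BL/6J mice dosed orally as a suspension in 0.5% methylcellulose. Liver or eyelid was taken 6 or 24 h later and homogenized in 100 mM Tris-HCl pH 7.4 with 0.25 M sucrose. S9 was obtained at 10,000 × g, 4 °C. S9 was incubated with [14C]stearoyl-CoA, NADH, MgCl2 and cytochrome b5 at room temperature, 10 min for liver and 30 min for eyelid. Lipids were saponified and run on AgNO3 TLC to quantify stearate and oleate. Result is % of vehicle control.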

hERG (KCNH2) = hERG (KCNH2) (Homo sapiens, UniProt Q12809); test: Inhibition of human ERG at 10 uM relative to control
hERG (KCNH2), sequence (Q12809 whole entry): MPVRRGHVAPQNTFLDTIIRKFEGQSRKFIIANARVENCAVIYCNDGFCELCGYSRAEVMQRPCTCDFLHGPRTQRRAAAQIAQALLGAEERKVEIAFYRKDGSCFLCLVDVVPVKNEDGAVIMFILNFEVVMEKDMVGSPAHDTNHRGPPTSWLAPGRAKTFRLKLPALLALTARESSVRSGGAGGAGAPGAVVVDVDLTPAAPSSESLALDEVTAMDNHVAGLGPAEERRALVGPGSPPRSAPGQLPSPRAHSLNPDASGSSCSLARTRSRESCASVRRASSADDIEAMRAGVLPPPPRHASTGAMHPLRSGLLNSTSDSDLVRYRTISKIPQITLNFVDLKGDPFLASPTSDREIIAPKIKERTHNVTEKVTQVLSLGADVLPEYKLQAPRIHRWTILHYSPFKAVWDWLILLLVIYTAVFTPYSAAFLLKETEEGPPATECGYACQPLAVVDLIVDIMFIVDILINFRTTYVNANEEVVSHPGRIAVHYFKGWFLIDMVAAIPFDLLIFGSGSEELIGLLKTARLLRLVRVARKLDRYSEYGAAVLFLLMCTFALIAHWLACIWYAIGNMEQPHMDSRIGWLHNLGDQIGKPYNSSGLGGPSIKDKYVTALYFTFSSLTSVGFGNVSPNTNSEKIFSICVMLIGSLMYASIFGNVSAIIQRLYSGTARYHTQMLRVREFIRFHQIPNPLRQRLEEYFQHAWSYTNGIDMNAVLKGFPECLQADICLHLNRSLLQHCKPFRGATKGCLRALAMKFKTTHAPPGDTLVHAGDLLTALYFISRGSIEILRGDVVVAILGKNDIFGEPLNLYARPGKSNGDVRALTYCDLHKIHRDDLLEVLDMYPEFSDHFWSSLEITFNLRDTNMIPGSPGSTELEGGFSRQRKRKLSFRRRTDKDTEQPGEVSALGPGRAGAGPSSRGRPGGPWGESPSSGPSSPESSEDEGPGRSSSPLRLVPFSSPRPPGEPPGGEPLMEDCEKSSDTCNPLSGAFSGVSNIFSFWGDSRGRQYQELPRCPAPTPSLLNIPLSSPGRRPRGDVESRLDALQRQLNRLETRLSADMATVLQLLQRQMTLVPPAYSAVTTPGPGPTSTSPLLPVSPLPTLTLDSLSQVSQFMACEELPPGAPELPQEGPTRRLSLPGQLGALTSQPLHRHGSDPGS

Cytochrome P450 3A4 = Cytochrome P450 3A4 (Homo sapiens, UniProt P08684); test: Inhibition of CYP3A4 (unknown origin); type: ADME
Cytochrome P450 3A4, sequence (P08684 whole entry): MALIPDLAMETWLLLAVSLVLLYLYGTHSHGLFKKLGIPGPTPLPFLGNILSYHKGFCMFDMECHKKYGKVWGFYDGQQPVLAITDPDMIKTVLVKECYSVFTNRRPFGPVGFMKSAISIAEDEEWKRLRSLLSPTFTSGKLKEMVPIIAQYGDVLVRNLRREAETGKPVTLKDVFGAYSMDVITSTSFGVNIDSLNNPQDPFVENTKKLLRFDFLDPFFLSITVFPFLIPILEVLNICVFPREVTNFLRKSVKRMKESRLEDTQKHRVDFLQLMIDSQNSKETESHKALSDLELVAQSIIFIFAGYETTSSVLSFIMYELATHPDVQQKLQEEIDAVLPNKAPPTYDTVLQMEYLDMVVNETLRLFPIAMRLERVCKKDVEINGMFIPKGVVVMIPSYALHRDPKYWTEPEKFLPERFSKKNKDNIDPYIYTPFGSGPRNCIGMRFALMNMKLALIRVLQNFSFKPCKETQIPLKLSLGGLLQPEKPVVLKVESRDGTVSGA

Cytochrome P450 2D6 = Cytochrome P450 2D6 (Homo sapiens, UniProt P10635); test: Inhibition of CYP2D6 (unknown origin); type: ADME
Cytochrome P450 2D6, sequence (P10635 whole entry): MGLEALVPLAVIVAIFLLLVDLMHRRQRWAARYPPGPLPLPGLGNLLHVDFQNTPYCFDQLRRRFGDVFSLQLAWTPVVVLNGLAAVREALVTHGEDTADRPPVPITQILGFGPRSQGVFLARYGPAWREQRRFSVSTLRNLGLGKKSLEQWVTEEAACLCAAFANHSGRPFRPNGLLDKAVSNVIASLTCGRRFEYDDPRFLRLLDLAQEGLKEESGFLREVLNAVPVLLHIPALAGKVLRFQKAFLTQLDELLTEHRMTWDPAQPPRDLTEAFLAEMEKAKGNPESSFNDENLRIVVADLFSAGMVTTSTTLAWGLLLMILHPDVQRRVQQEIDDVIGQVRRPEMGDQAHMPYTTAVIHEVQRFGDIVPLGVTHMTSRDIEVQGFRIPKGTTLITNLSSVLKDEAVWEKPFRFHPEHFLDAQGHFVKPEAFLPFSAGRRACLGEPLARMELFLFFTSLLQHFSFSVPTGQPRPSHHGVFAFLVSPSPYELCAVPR

Cytochrome P450 2A6 = target: T1, Cytochrome P450 2A6 (Homo sapiens, UniProt P11509); test: Inhibition of CYP2A6 (unknown origin); type: ADME
T1 sequence (P11509 whole entry): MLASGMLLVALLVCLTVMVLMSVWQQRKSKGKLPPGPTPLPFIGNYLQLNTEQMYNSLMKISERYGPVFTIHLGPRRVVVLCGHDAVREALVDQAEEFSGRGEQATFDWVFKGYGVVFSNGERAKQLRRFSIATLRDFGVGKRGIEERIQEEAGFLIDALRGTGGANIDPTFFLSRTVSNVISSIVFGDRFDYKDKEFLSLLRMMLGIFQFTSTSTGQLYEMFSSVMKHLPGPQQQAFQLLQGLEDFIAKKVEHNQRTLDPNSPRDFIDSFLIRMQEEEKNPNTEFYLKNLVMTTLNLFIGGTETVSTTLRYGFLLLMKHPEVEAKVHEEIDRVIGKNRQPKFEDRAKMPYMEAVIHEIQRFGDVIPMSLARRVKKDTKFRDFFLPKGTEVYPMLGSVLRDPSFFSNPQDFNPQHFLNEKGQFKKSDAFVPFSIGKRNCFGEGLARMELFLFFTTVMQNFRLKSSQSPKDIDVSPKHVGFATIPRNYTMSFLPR

[2] = Cmax in C57BL/6J mouse at 10 mg/kg, po; type: ADME, organism-based; parameters: dose 10 mg/kg, route oral; details: in vivo
Method in brief: (§1)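 Two male C57BL/6J mice per route, 10 mg/kg po and 1 mg/kg iv. Plasma concentration–time profiles gave Cmax, tmax, terminal half-life and AUC0-inf. Bioavailability was derived from the po and iv data.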

[3] = Oral bioavailability in C57BL/6J mouse at 10 mg/kg; type: ADME, organism-based; details: in vivo; method in brief: as §1
[4] = Metabolic stability in mouse liver S9 fraction after 1 hr; type: ADME, subcellular; details: read-out: Stability
Mus musculus [5] = test: Antiobesity activity in high fat diet fed C57BL/6J mouse assessed as reduction in diet-induced body weight gain at 10 mg/kg, po administered as diet mixture for 43 days relative to control; type: functional; parameters: scale not given: the % may be the effect or the level left
Method in brief: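 C57BL/6J mice, individually housed, fed HFD for one month, then given HFD admixed with drug (0.0040% for 3 mg/kg/day, 0.0133% for 10 mg/kg/day) for 43 days, from 10 to 16 weeks of age. Chow-fed normal group as control. Body weight measured every 3–4 days. Mean ± SD, n=5–8. Dunnett's test versus HFD control.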

Rattus norvegicus [6] = test: Toxicity in Sprague-Dawley rat at 100 mg/kg, po once daily for 2 weeks; type: organism-based; details: in vivo, 336 h
Method in brief: (§2)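 Male Sprague Dawley rats, 6 weeks old (5 per group), were dosed orally once daily for 2 weeks at 100 or 1000 mg/kg as a suspension in 0.5% methylcellulose; controls received vehicle. Readouts: clinical observations, body weight, food consumption, ophthalmoscopy in week 2, and terminal necropsy, hematology, clinical chemistry, organ weights and histopathology. Plasma levels were measured 24 h post-dose on days 1, 5 and 10.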

Rattus norvegicus [7] = test: Toxicity in Sprague-Dawley rat assessed as loss of fur at 1000 mg/kg, po once daily for 2 weeks measured from day 9 of administeration; type: organism-based; details: in vivo, 336 h; method in brief: as §2

IC50 (Cytochrome P450 3A4): > 50 µM
IC50 (Cytochrome P450 2D6): > 50 µM
IC50 (Cytochrome P450 2A6): > 50 µM
Cmax [2]: 1700 nM
bioavailability [3]: 28%
remaining at 1 h [4]: 90%
Compound: CCCCc1ccccc1NCc1ccc(C(=O)Nc2nc(CC(=O)O)cs2)s1
Activity (Mus musculus [1]): 13%
inhibition at 10 µM (hERG (KCNH2)): 14.7%
Activity (Mus musculus [5]): 6%
Activity (Rattus norvegicus [6]): Non-Toxic
Activity (Rattus norvegicus [7]): Toxic
